The source of these data is ChEMBL document CHEMBL5032505, “Design, Synthesis, and Activity Evaluation of Stereoconfigured Tartarate Derivatives as Potential Anti-inflammatory Agents In Vitro and In Vivo” (J Med Chem, 2021).

Data set [1] deals with Mus musculus. Put plainly: Antiinflammatory activity against Swiss albino mouse assessed as reduction in carragenan-induced paw edema at 0.5 mg/kg treated 30 mins prior to carrageenan challenge and measured upto 360 mins relative to control. The arrangement: scale not given: the % may be the effect or the level left. It is filed as functional. Conditions: time 390 min, 6.5 h. The essentials:
(§1)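 100 μL freshly prepared 1% carrageenan injected into the subplantar hind paw, with indomethacin (10 mg/kg) or test compound given 30 min before. Dose–response arm used 0.5, 2.5, 5, 10, 20 mg/kg. Six animals per group. Paw thickness (mm) read at 15, 30, 60, 120, 180, 240, 300, 360 min. Result expressed as % decrease versus control.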

Data set [2] has as its system Mus musculus. The data set is described as follows: Analgesic activity in Swiss albino mouse assessed as inhibition of acetic acid-induced writhing at 5 mg/kg, ip preincubated for 30 mins with L-NIL followed by compound addition for 30 mins prior to acetic acid challenge and measured after 30 mins. It is filed as functional, organism-based. The settings on record: time 60.0 min.

Data set [3] relates to Mus musculus. The data set is described as follows: Analgesic activity in Swiss albino mouse assessed as inhibition of acetic acid-induced writhing at 5 mg/kg, ip administered 30 mins prior to acetic acid challenge and measured after 30 mins relative to control. Type of data set: functional. The arrangement: scale not given: the % may be the effect or the level left. The settings on record: time 60 min, 1 h. The essentials: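 Mice pretreated i.p. with indomethacin (10 mg/kg) or test compound (5 mg/kg) 30 min before 0.6% v/v acetic acid injection. Control group also received acetic acid. Animals placed in a transparent box and abdominal writhings counted for 30 min. Six animals per group, one-way ANOVA with Tukey's test, mean ± SEM.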

Data set [4] can be described thus: Half life in Swiss albino mouse at 10 mg/kg, ip measured upto 24 hrs by LC-MS analysis. It is filed as ADME, organism-based. The settings on record: in vivo. In outline: (§2)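 Swiss albino mice (25−35 g), either sex, 10 groups of three. 10 mg/kg suspended in 0.1% CMC, given i.p. Ketamine anaesthesia (50 mg/kg i.p.). Jugular vein blood taken at 30, 45, 60 min and 2, 3, 4, 6, 8, 11, 24 h into heparinised tubes, triplicate samples per time point.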

The test system of data set [5] is Mus musculus. The data set is described as follows: Antiinflammatory activity in Swiss albino mouse model of carrageenan-induced paw edema assessed as reduction in paw thickness at 5 mg/kg, administered 30 mins prior to carrageenan challenge and measured upto 360 mins relative to control. Type of data set: functional. The arrangement: scale not given: the % may be the effect or the level left. Conditions: time 390 min, 6.5 h. In outline: as §1

The subject of data set [6] is Glycine max.
Data set [7] relates to Mus musculus. Put plainly: Antiinflammatory activity against Swiss albino mouse assessed as reduction in carragenan-induced paw edema at 2.5 mg/kg treated 30 mins prior to carrageenan challenge and measured upto 360 mins relative to control. It is filed as functional. Conditions: time 390 min, 6.5 h. Details: scale not given: the % may be the effect or the level left. In outline:
as §1

Data set [8] concerns the target T1, Prostaglandin G/H synthase 1 (Ovis aries, UniProt P05979).
T1 sequence (P05979 whole entry): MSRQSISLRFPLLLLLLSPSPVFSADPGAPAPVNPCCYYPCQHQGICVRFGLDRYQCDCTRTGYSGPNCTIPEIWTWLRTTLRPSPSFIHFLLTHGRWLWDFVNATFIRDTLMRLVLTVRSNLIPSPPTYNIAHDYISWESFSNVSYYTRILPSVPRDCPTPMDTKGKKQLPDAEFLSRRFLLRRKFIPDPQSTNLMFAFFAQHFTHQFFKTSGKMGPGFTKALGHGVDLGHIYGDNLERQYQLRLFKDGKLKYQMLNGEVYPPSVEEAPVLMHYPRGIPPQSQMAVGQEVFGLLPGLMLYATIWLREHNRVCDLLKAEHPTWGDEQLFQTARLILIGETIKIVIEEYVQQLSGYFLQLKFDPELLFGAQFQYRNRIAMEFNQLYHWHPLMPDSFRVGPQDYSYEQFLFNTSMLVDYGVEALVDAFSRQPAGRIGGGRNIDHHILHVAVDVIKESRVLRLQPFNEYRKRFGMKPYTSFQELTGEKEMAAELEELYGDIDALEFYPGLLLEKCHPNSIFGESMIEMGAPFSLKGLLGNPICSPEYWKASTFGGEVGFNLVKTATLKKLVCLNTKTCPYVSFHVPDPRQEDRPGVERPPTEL
The data set is described as follows: Inhibition of ovine COX-1 using arachidonic acid as substrate preincubated for 10 mins followed by substrate addition and measured after 2 mins by EIA. The essentials: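 COX-1 EIA run at 10⁻⁴–10⁻⁸ M in triplicate. Enzyme with heme in reaction buffer plus inhibitor, incubated 10 min at 37 °C. Boiled (3 min) enzyme served as background. Prostaglandin output quantified to give IC50.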

The test system of data set [9] is Mus musculus. The data set is described as follows: Antiinflammatory activity against Swiss albino mouse assessed as reduction in carragenan-induced paw edema at 20 mg/kg treated 30 mins prior to carrageenan challenge and measured upto 360 mins relative to control. It is filed as functional. The arrangement: scale not given: the % may be the effect or the level left. The settings on record: time 390 min, 6.5 h. The essentials: as §1

The target of data set [10] is T2, Prostaglandin G/H synthase 2 (Homo sapiens) (UniProt P35354).
T2 sequence (whole entry): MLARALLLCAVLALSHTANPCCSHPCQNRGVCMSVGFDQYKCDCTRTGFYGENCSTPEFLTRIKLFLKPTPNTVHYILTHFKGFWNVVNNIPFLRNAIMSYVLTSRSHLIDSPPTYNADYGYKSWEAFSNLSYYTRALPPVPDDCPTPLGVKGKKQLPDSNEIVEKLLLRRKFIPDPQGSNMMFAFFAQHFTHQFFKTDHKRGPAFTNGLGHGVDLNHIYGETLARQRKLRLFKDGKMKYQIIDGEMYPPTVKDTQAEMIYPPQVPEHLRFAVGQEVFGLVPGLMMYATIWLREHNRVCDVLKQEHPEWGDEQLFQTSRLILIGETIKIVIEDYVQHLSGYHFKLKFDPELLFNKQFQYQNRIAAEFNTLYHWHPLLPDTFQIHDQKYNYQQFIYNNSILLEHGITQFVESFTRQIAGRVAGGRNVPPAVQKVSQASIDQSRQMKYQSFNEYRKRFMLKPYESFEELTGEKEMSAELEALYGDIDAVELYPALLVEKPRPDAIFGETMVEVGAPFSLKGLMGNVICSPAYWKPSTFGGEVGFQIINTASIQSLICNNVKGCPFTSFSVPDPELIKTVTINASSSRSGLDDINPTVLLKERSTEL

Data set [11] addresses T3, Prostaglandin G/H synthase 1 (Ovis aries) (UniProt P05979).
T3 sequence (whole entry): T1 sequence (P05979 whole entry)

The nature of data set [12]: Tmax in Swiss albino mouse at 10 mg/kg, ip measured upto 24 hrs by LC-MS analysis. It is filed as ADME, organism-based. Conditions: in vivo. The essentials:
as §2

Data set [13] has as its target T2, Prostaglandin G/H synthase 2 (Homo sapiens). This is another data set of the same source.
For data set [14], the system named is Mus musculus. The data set is described as follows: Antiinflammatory activity against Swiss albino mouse assessed as reduction in carragenan-induced paw edema at 10 mg/kg treated 30 mins prior to carrageenan challenge and measured upto 360 mins relative to control. Type of data set: functional. The arrangement: scale not given: the % may be the effect or the level left. Conditions: time 390 min, 6.5 h. In outline: as §1

The target in data set [15] is T2, Prostaglandin G/H synthase 2 (Homo sapiens). This is another data set of the same source.
Data set [16] is described as follows: AUC (0 to t) in Swiss albino mouse at 10 mg/kg, ip measured upto 24 hrs by LC-MS analysis. It is filed as ADME, organism-based. Details: route intraperitoneal, dose 10 mg/kg, time <=24. The settings on record: in vivo. The essentials: as §2
Data set [17] has as its system Mus musculus. Put plainly: Analgesic activity in Swiss albino mouse assessed as inhibition of acetic acid-induced writhing at 5 mg/kg, ip preincubated for 30 mins with substance P followed by compound addition for 30 mins prior to acetic acid challenge and measured after 30 mins. It is filed as functional, organism-based. The settings on record: time 60.0 min.
Data set [18] deals with Mus musculus. The data set is described as follows: Antiinflammatory activity against Swiss albino mouse assessed as reduction in carragenan-induced paw edema at 5 mg/kg treated 30 mins prior to carrageenan challenge and measured upto 360 mins relative to control. It is filed as functional. The arrangement: scale not given: the % may be the effect or the level left. Conditions: time 390 min, 6.5 h. In outline:
as §1

Calls of active or inactive are those of the source. No cut-off for these calls is given here.

On to `O=C(O)Cn1nncc1CO[C@@H](C(=O)O)[C@@H](OCc1cnnn1CC(=O)O)C(=O)O`, for which the Activity in data set [1] is on record as 2%; in data set [3], 65%; in [5] it was 33%; in data set [7], 5.4%; in data set [9], 38.5%; in [14], 36.5%. Besides, in data set [18], the Activity came out at 32.6%. Further, the result in [2] was Active. In addition, in data set [4], the half-life is 8.74 h. The compound also gave a deltaH in data set [6] of -9.99 kcal/mol. In data set [8], this compound gave an IC50 of 300 nM. Further, the Ka in [10] was 6.07 10^5/M. The deltaG is -5.02 kcal/mol in data set [11] and -7.88 kcal/mol in data set [13]. Besides, the Tmax in [12] was found to be 1 h. Further, the TdeltaS in data set [15] is -2.57 kcal/mol. The AUC(0-t) at 24 h in data set [16] was found to be 241 µg·h/mL. The outcome in [17] was inactive.
